Converted amounts (≈) assume the structure as drawn.

Sequence of Chitin synthase 1 (Candida albicans) (P23316 whole entry, looked up): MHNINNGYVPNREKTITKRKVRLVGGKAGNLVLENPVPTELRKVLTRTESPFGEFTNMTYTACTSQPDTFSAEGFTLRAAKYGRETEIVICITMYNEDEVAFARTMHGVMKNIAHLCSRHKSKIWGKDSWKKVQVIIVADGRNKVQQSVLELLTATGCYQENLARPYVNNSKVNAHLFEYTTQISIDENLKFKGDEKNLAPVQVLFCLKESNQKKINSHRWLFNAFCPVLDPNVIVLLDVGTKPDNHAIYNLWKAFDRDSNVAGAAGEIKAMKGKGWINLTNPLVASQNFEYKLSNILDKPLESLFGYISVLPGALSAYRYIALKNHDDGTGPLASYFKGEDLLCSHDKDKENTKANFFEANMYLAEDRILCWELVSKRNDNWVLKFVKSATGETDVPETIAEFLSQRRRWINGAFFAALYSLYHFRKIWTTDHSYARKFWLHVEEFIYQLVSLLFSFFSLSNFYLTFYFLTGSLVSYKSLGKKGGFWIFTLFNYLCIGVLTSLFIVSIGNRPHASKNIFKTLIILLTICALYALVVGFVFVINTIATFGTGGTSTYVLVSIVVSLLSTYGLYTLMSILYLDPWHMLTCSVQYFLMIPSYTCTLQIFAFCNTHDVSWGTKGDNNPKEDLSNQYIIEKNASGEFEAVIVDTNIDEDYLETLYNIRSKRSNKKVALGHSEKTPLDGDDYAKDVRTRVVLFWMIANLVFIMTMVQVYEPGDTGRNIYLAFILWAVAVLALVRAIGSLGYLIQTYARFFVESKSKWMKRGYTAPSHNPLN

In the first test the test system is Candida albicans. Put plainly: Compound was tested for rate of hydrolysis (percent hydrolyzed per 10 min) by cell extract from Candida albicans H-317. The test is classed as functional. The method, boiled down: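 Antibiotic (0.5 mg in H2O–DMSO 50:50) was mixed with cell extract of C. albicans H-317 (3.75 mg protein/mL) and incubated at 36 °C. Portions were withdrawn every 20 min and analysed directly by TLC and HPLC. Nle-UPOC served as control.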
Consider `CCCCCCCC(=O)NCCCC[C@H](NC(=O)[C@@H](N)CCCCNC(=O)CCCCCCC)C(=O)N[C@H](C(=O)O)[C@H]1OC(n2ccc(=O)[nH]c2=O)[C@H](O)[C@@H]1O` (some centres not stated), for which the Hydrolysis stood at 0.
As for `N[C@@H](Cc1cccc(F)c1)C(=O)N[C@H](C(=O)O)[C@H]1O[C@@H](n2ccc(=O)[nH]c2=O)[C@H](O)[C@@H]1O`, the Hydrolysis came to 33.
`NCCOC[C@H](N)C(=O)N[C@H](C(=O)O)[C@H]1O[C@@H](n2ccc(=O)[nH]c2=O)[C@H](O)[C@@H]1O` displayed a Hydrolysis of 0.
In turn, `C[C@@H]([C@H](N)C(=O)N[C@H](C(=O)O)[C@H]1O[C@@H](n2ccc(=O)[nH]c2=O)[C@H](O)[C@@H]1O)[C@H](O)c1ccc(O)cn1` [NIKKOMYCIN] displayed a Hydrolysis of 0.
Same read-out and setting: the figure for `COC(=O)/C=C/C(=O)NC[C@H](N)C(=O)N[C@H](C(=O)O)[C@H]1O[C@@H](n2ccc(=O)[nH]c2=O)[C@H](O)[C@@H]1O` is 0; for `CC(C)C[C@H](N)C(=O)N[C@H](C(=O)N[C@H](C(=O)O)[C@H]1OC(n2cc(CO)c(=O)[nH]c2=O)[C@H](O)[C@@H]1O)[C@H](O)[C@@H](O)COC(N)=O` (some centres not stated) it is 5.

In a further test the test system is Candida albicans. The experiment in a line: Compound was tested for percent inhibition of transport of (Leu)2 into Candida albicans H-317. The test is classed as functional. Details: concentration or dose not given beside the values. The method, boiled down:
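Uptake of labeled dileucine was measured with analogues added at 10-fold the molar concentration of the transport substrate. Samples were taken at 0, 1, 2, 3 and 4 min, collected on prewet 0.45 µm filters and washed twice with cold water. Rate was expressed as nmol peptide per mg dry-weight cells per min.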
As for `CCCCCCCC(=O)NCCCC[C@H](NC(=O)[C@@H](N)CCCCNC(=O)CCCCCCC)C(=O)N[C@H](C(=O)O)[C@H]1OC(n2ccc(=O)[nH]c2=O)[C@H](O)[C@@H]1O` (some centres not stated), the Transport inhibition stood at 60%.
Same read-out and setting: the figure for `N[C@@H](Cc1cccc(F)c1)C(=O)N[C@H](C(=O)O)[C@H]1O[C@@H](n2ccc(=O)[nH]c2=O)[C@H](O)[C@@H]1O` is 6%; for `NCCOC[C@H](N)C(=O)N[C@H](C(=O)O)[C@H]1O[C@@H](n2ccc(=O)[nH]c2=O)[C@H](O)[C@@H]1O` it is 58%; for `C[C@@H]([C@H](N)C(=O)N[C@H](C(=O)O)[C@H]1O[C@@H](n2ccc(=O)[nH]c2=O)[C@H](O)[C@@H]1O)[C@H](O)c1ccc(O)cn1` [NIKKOMYCIN] it is 80%.
Still for that read-out and setting: to `COC(=O)/C=C/C(=O)NC[C@H](N)C(=O)N[C@H](C(=O)O)[C@H]1O[C@@H](n2ccc(=O)[nH]c2=O)[C@H](O)[C@@H]1O` belongs 7%; to `CC(C)C[C@H](N)C(=O)N[C@H](C(=O)N[C@H](C(=O)O)[C@H]1OC(n2cc(CO)c(=O)[nH]c2=O)[C@H](O)[C@@H]1O)[C@H](O)[C@@H](O)COC(N)=O` (some centres not stated), 0%.

In the next test the test system is Candida albicans. Put plainly: Compound was tested for its lowest concentration at which growth of 124 strain of Candida albicans was clearly inhibited. The test is classed as functional.
For the molecule `CCCCCCCC(=O)NCCCC[C@H](NC(=O)[C@@H](N)CCCCNC(=O)CCCCCCC)C(=O)N[C@H](C(=O)O)[C@H]1OC(n2ccc(=O)[nH]c2=O)[C@H](O)[C@@H]1O` (some centres not stated), the MIC (usually the smallest concentration in the dilution series that meets the test's criterion for growth inhibition) was > 666 µg/mL.
Same read-out and setting: to `N[C@@H](Cc1cccc(F)c1)C(=O)N[C@H](C(=O)O)[C@H]1O[C@@H](n2ccc(=O)[nH]c2=O)[C@H](O)[C@@H]1O` belongs > 1000 µg/mL; to `NCCOC[C@H](N)C(=O)N[C@H](C(=O)O)[C@H]1O[C@@H](n2ccc(=O)[nH]c2=O)[C@H](O)[C@@H]1O`, > 1000 µg/mL; to `C[C@@H]([C@H](N)C(=O)N[C@H](C(=O)O)[C@H]1O[C@@H](n2ccc(=O)[nH]c2=O)[C@H](O)[C@@H]1O)[C@H](O)c1ccc(O)cn1` [NIKKOMYCIN], 10 µg/mL (≈ 20.2 µM).
On the same count and under the same terms, the figure for `COC(=O)/C=C/C(=O)NC[C@H](N)C(=O)N[C@H](C(=O)O)[C@H]1O[C@@H](n2ccc(=O)[nH]c2=O)[C@H](O)[C@@H]1O` is 500 µg/mL (≈ 1030 µM).
For `CC(C)C[C@H](N)C(=O)N[C@H](C(=O)N[C@H](C(=O)O)[C@H]1OC(n2cc(CO)c(=O)[nH]c2=O)[C@H](O)[C@@H]1O)[C@H](O)[C@@H](O)COC(N)=O` (some centres not stated), it took 333 µg/mL (≈ 537 µM) to inhibit growth (MIC).

For another test, the system named is Candida albicans. The experiment in a line: Compound was tested for its lowest concentration at which growth of 124N5 strain of Candida albicans was clearly inhibited. The test is classed as functional.
With `CCCCCCCC(=O)NCCCC[C@H](NC(=O)[C@@H](N)CCCCNC(=O)CCCCCCC)C(=O)N[C@H](C(=O)O)[C@H]1OC(n2ccc(=O)[nH]c2=O)[C@H](O)[C@@H]1O` (some centres not stated), the MIC is > 666 µg/mL.
Same read-out and setting: the figure for `N[C@@H](Cc1cccc(F)c1)C(=O)N[C@H](C(=O)O)[C@H]1O[C@@H](n2ccc(=O)[nH]c2=O)[C@H](O)[C@@H]1O` is > 1000 µg/mL; for `NCCOC[C@H](N)C(=O)N[C@H](C(=O)O)[C@H]1O[C@@H](n2ccc(=O)[nH]c2=O)[C@H](O)[C@@H]1O` it is > 1000 µg/mL.
The same measure, in the same setting: to `C[C@@H]([C@H](N)C(=O)N[C@H](C(=O)O)[C@H]1O[C@@H](n2ccc(=O)[nH]c2=O)[C@H](O)[C@@H]1O)[C@H](O)c1ccc(O)cn1` [NIKKOMYCIN] belongs 666 µg/mL (≈ 1340 µM); to `COC(=O)/C=C/C(=O)NC[C@H](N)C(=O)N[C@H](C(=O)O)[C@H]1O[C@@H](n2ccc(=O)[nH]c2=O)[C@H](O)[C@@H]1O`, 1000 µg/mL (≈ 2060 µM); to `CC(C)C[C@H](N)C(=O)N[C@H](C(=O)N[C@H](C(=O)O)[C@H]1OC(n2cc(CO)c(=O)[nH]c2=O)[C@H](O)[C@@H]1O)[C@H](O)[C@@H](O)COC(N)=O` (some centres not stated), 666 µg/mL (≈ 1070 µM).

A further test has as its system Candida albicans. Put plainly: Compound was tested for its lowest concentration at which growth of H-317 strain of Candida albicans was clearly inhibited. The test is classed as functional.
As to `CCCCCCCC(=O)NCCCC[C@H](NC(=O)[C@@H](N)CCCCNC(=O)CCCCCCC)C(=O)N[C@H](C(=O)O)[C@H]1OC(n2ccc(=O)[nH]c2=O)[C@H](O)[C@@H]1O` (some centres not stated), the minimum inhibitory concentration (MIC) is > 666 µg/mL.
Still for that read-out and setting: the figure for `N[C@@H](Cc1cccc(F)c1)C(=O)N[C@H](C(=O)O)[C@H]1O[C@@H](n2ccc(=O)[nH]c2=O)[C@H](O)[C@@H]1O` is > 1000 µg/mL; for `NCCOC[C@H](N)C(=O)N[C@H](C(=O)O)[C@H]1O[C@@H](n2ccc(=O)[nH]c2=O)[C@H](O)[C@@H]1O` it is > 1000 µg/mL.
Same read-out and setting: the figure for `C[C@@H]([C@H](N)C(=O)N[C@H](C(=O)O)[C@H]1O[C@@H](n2ccc(=O)[nH]c2=O)[C@H](O)[C@@H]1O)[C@H](O)c1ccc(O)cn1` [NIKKOMYCIN] is 20 µg/mL (≈ 40.4 µM); for `COC(=O)/C=C/C(=O)NC[C@H](N)C(=O)N[C@H](C(=O)O)[C@H]1O[C@@H](n2ccc(=O)[nH]c2=O)[C@H](O)[C@@H]1O` it is 250 µg/mL (≈ 515 µM).
`CC(C)C[C@H](N)C(=O)N[C@H](C(=O)N[C@H](C(=O)O)[C@H]1OC(n2cc(CO)c(=O)[nH]c2=O)[C@H](O)[C@@H]1O)[C@H](O)[C@@H](O)COC(N)=O` (some centres not stated): the minimal inhibitory concentration (MIC) was 333 µg/mL (≈ 537 µM).

The next test concerns the target Chitin synthase 1 (Candida albicans) (UniProt P23316). Put plainly: Compound was tested for its ability to inhibit chitin synthetase using Candida albicans strain H-317. The test is classed as functional. The method, boiled down: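 Mixed membrane fraction from C. albicans H-317 was used as the source of total chitin synthetase. Activity was measured with and without polyoxin compounds as N-acetylglucosamine incorporation into chitin. The value is the concentration giving 50% inhibition.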
`CCCCCCCC(=O)NCCCC[C@H](NC(=O)[C@@H](N)CCCCNC(=O)CCCCCCC)C(=O)N[C@H](C(=O)O)[C@H]1OC(n2ccc(=O)[nH]c2=O)[C@H](O)[C@@H]1O` (some centres not stated) displayed an ID50 of 80 µg/mL (≈ 101 µM).
For the molecule `N[C@@H](Cc1cccc(F)c1)C(=O)N[C@H](C(=O)O)[C@H]1O[C@@H](n2ccc(=O)[nH]c2=O)[C@H](O)[C@@H]1O`, the ID50 is 2 µg/mL (≈ 4.42 µM).
In the case of `NCCOC[C@H](N)C(=O)N[C@H](C(=O)O)[C@H]1O[C@@H](n2ccc(=O)[nH]c2=O)[C@H](O)[C@@H]1O`, the ID50 worked out at 100 µg/mL (≈ 240 µM).
`C[C@@H]([C@H](N)C(=O)N[C@H](C(=O)O)[C@H]1O[C@@H](n2ccc(=O)[nH]c2=O)[C@H](O)[C@@H]1O)[C@H](O)c1ccc(O)cn1` [NIKKOMYCIN] returned an ID50 of 0.3 µg/mL (≈ 0.606 µM).
Same read-out and setting: to `COC(=O)/C=C/C(=O)NC[C@H](N)C(=O)N[C@H](C(=O)O)[C@H]1O[C@@H](n2ccc(=O)[nH]c2=O)[C@H](O)[C@@H]1O` belongs 100 µg/mL (≈ 206 µM); to `CC(C)C[C@H](N)C(=O)N[C@H](C(=O)N[C@H](C(=O)O)[C@H]1OC(n2cc(CO)c(=O)[nH]c2=O)[C@H](O)[C@@H]1O)[C@H](O)[C@@H](O)COC(N)=O` (some centres not stated), 20 µg/mL (≈ 32.2 µM).

The subject of a further test is Candida albicans. Put plainly: Compound was tested for percent inhibition of transport of (Met)3 into Candida albicans H-317. Also noted: concentration or dose not given beside the values.
As to `N[C@@H](Cc1cccc(F)c1)C(=O)N[C@H](C(=O)O)[C@H]1O[C@@H](n2ccc(=O)[nH]c2=O)[C@H](O)[C@@H]1O`, the Transport inhibition is 0%.
With `NCCOC[C@H](N)C(=O)N[C@H](C(=O)O)[C@H]1O[C@@H](n2ccc(=O)[nH]c2=O)[C@H](O)[C@@H]1O`, the Transport inhibition amounted to 0%.
`C[C@@H]([C@H](N)C(=O)N[C@H](C(=O)O)[C@H]1O[C@@H](n2ccc(=O)[nH]c2=O)[C@H](O)[C@@H]1O)[C@H](O)c1ccc(O)cn1` [NIKKOMYCIN] came in with a Transport inhibition of 20%.
Same read-out and setting: the figure for `CC(C)C[C@H](N)C(=O)N[C@H](C(=O)N[C@H](C(=O)O)[C@H]1OC(n2cc(CO)c(=O)[nH]c2=O)[C@H](O)[C@@H]1O)[C@H](O)[C@@H](O)COC(N)=O` (some centres not stated) is 27%.

The test system of the next test is Candida albicans. The test is described as above. Details: concentration or dose not given beside the values. The source holds these as a separate data set.
`CCCCCCCC(=O)NCCCC[C@H](NC(=O)[C@@H](N)CCCCNC(=O)CCCCCCC)C(=O)N[C@H](C(=O)O)[C@H]1OC(n2ccc(=O)[nH]c2=O)[C@H](O)[C@@H]1O` (some centres not stated): the Transport inhibition was 56%.
Consider `COC(=O)/C=C/C(=O)NC[C@H](N)C(=O)N[C@H](C(=O)O)[C@H]1O[C@@H](n2ccc(=O)[nH]c2=O)[C@H](O)[C@@H]1O`, for which the Transport inhibition came to 0%.
